Data from ChEMBL document CHEMBL4382247, “A novel series of napabucasin derivatives as orally active inhibitors of signal transducer and activator of transcription 3 (STAT3)” (Eur J Med Chem, 2019).
Active and inactive are the calls of the source. The rule behind the calls is not given here.

Tests used:
HepG2 [1] = experiment: Decrease in total STAT3 expression in human HepG2 cells at 400 nM after 24 hrs by DAPI staining based immunofluorescence microscopic analysis; type: ADME, cell-based; details: hepg2, 24 h, 0.4 µM
Outline: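 HepG2 cells treated 24 h, stained with the same anti-total STAT3 antibody as the blots, nuclei counterstained with DAPI. Imaged on an inverted microscope with a 20× objective.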

[2] = Hepatotoxicity in BALB/c mouse implanted with mouse CT26 cells assessed as effect on liver morphology by measuring necrosis at 50 mg/kg, po administered once daily by H and E staining based histopathological analysis; type: toxicity, organism-based; details: in vivo
Outline: (§1)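 CT-26 subcutaneous flank tumour model in male BALB/c mice, five per group, dosed orally at 50mg/kg daily in 5% NMP/95% PEG 400 versus vehicle. After treatment, heart, liver, spleen, lung and kidney collected, sectioned and stained with H&E for histological examination.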

[3] = Toxicity in BALB/c mouse implanted with mouse CT26 cells assessed as effect on lung morphology by measuring cell inflammation at 50 mg/kg, po administered once daily by H and E staining based histopathological analysis; type: organism-based; details: in vivo; outline: as §1
U-251 [4] = experiment: Decrease in total STAT3 level in human U251 cells at 200 nM after 24 hrs by Western blot analysis; type: ADME, cell-based; details: u-251, 24 h, 0.2 µM
Outline: (§2)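 Cells treated 24 and 48 h. Lysed in RIPA with protease inhibitors, protein quantified by BCA, equal amounts run on 10% SDS-PAGE and transferred to PVDF. Blocked in 5% milk, probed overnight at 4 °C with anti-total STAT3, anti-p-STAT3 (Tyr705) and GAPDH antibodies. ECL detection.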

[5] = Toxicity in BALB/c mouse implanted with mouse CT26 cells assessed as effect on spleen morphology by measuring cell inflammation at 50 mg/kg, po administered once daily by H and E staining based histopathological analysis; type: organism-based; details: in vivo; outline: as §1
HepG2 [6] = experiment: Decrease in total STAT3 level in human HepG2 cells at 400 nM after 24 to 48 hrs by sandwich-ELISA; type: ADME, cell-based; details: hepg2, 0.4 µM
Outline: (§3)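 Cells treated 24 or 48 h. Whole-cell lysates made in lysis buffer with protease inhibitor cocktail. Total STAT3 and p-STAT3 Y705 measured by sandwich ELISA. Three repeats; groups compared with control by paired t-test; means ± S.D.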

[7] = Hepatotoxicity in BALB/c mouse implanted with mouse CT26 cells assessed as effect on liver morphology by measuring edema at 50 mg/kg, po administered once daily by H and E staining based histopathological analysis; type: toxicity, organism-based; details: in vivo; outline: as §1
U-251 [8] = experiment: Decrease in total STAT3 level in human U251 cells at 200 nM after 24 to 48 hrs by sandwich-ELISA; type: ADME, cell-based; details: u-251, 0.2 µM; outline: as §3
[9] = target: T1, Signal transducer and activator of transcription 3 (Homo sapiens, UniProt P40763); experiment: Inhibition of STAT3 phosphorylation at Y705 residue in human HepG2 cells at 400 nM after 24 hrs by Western blot analysis; type: cell-based; outline: as §2
U-251 [10] = experiment: Antiproliferative activity against human U251 cells after 72 hrs by MTT assay; type: functional, cell-based; details: U-251, 72 h
Outline: (§4)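 Cells seeded at 5 × 10^3 per well and cultured 24 h before compound addition at varied concentrations, then grown a further 72 h; 0.5% DMSO as solvent control. MTT (5mg/ml solution) added for 4 h, formazan dissolved in DMSO, absorbance read at 570nm. Each treatment in triplicate; Mean ± SD.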

[11] = Toxicity in BALB/c mouse implanted with mouse CT26 cells assessed as effect on kidney morphology by measuring cell inflammation at 50 mg/kg, po administered once daily by H and E staining based histopathological analysis; type: organism-based; details: in vivo; outline: as §1
CT26 [12] = experiment: Antiproliferative activity against mouse CT26 cells after 72 hrs by MTT assay; type: functional, cell-based; details: CT26, 72 h; outline: as §4
[13] = Hepatotoxicity in BALB/c mouse implanted with mouse CT26 cells assessed as effect on liver morphology by measuring cell inflammation at 50 mg/kg, po administered once daily by H and E staining based histopathological analysis; type: toxicity, organism-based; details: in vivo; outline: as §1
CT26 [14] = experiment: Potency index, ratio of napabucasin IC50 to test compound IC50 for mouse CT26 cells; type: functional
[15] = target: T1, Signal transducer and activator of transcription 3; experiment: Inhibition of STAT3 phosphorylation at Y705 residue in human HepG2 cells at 400 nM after 24 to 48 hrs by sandwich-ELISA; type: cell-based; outline: as §3
HepG2 [16] = experiment: Potency index, ratio of napabucasin IC50 to test compound IC50 for human HepG2 cells; type: functional
[17] = Toxicity in BALB/c mouse implanted with mouse CT26 cells assessed as effect on lung morphology by measuring edema at 50 mg/kg, po administered once daily by H and E staining based histopathological analysis; type: organism-based; details: in vivo; outline: as §1
CT26 [18] = experiment: Antitumor activity against mouse CT26 cells implanted in BALB/c mouse assessed as tumor growth inhibition at 50 mg/kg, po administered once daily measured every 3 days relative to control; type: functional; details: 72 h, read-out: TGI
Outline: (§5)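 Male BALB/c mice, 6 weeks old, given 1 × 10^6 CT-26 cells subcutaneously in the right flank. At about 70 mm3 tumour volume, randomized into groups of five and dosed orally once daily with 50mg/kg or vehicle (5% NMP in PEG 400). Tumours measured by caliper every 3 days, V = ab^2/2. Tumours weighed at sacrifice. TGI computed from mean tumour weights. T/C computed as mean RTV (Vt/V0) treated over control.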

[19] = Cardiotoxicity in BALB/c mouse implanted with mouse CT26 cells assessed as effect on heart morphology by measuring cell inflammation at 50 mg/kg, po administered once daily by H and E staining based histopathological analysis; type: toxicity, organism-based; details: in vivo; outline: as §1
CT26 [20] = experiment: Antitumor activity against mouse CT26 cells implanted in BALB/c mouse assessed as tumor growth at 50 mg/kg, po administered once daily measured every 3 days relative to control; type: functional; outline: as §5
[21] = target: T1, Signal transducer and activator of transcription 3; experiment: Inhibition of biotin-labelled DNA probe binding to recombinant N-terminal FLAG-tagged STAT3 (unknown origin) expressed in HEK293 cells at 100 to 200 nM by EMSA; type: cell-based
Outline: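 HEK293T cells transiently transfected with N-terminal FLAG-STAT3 (10 µg per 10 cm dish) and harvested at 48 h. STAT3 purified on anti-FLAG magnetic beads and eluted with FLAG peptide (200 µg/mL). Chemiluminescent EMSA with biotin-labelled STAT3 probe, 5 µL protein and 1 µL probe per lane. Cold-probe and anti-STAT3 antibody lanes included.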

HT-29 = experiment: Potency index, ratio of napabucasin IC50 to test compound IC50 for human HT-29 cells; type: functional
[22] = Toxicity in BALB/c mouse implanted with mouse CT26 cells assessed as effect on spleen morphology by measuring necrosis at 50 mg/kg, po administered once daily by H and E staining based histopathological analysis; type: organism-based; details: in vivo; outline: as §1
HepG2 [23] = experiment: Antiproliferative activity against human HepG2 cells after 72 hrs by MTT assay; type: functional, cell-based; details: HepG2, 72 h; outline: as §4
[24] = Cardiotoxicity in BALB/c mouse implanted with mouse CT26 cells assessed as effect on heart morphology by measuring necrosis at 50 mg/kg, po administered once daily by H and E staining based histopathological analysis; type: toxicity, organism-based; details: in vivo; outline: as §1
U-251 [25] = experiment: Potency index, ratio of napabucasin IC50 to test compound IC50 for human U251 cells; type: functional

T1 sequence (P40763 whole entry): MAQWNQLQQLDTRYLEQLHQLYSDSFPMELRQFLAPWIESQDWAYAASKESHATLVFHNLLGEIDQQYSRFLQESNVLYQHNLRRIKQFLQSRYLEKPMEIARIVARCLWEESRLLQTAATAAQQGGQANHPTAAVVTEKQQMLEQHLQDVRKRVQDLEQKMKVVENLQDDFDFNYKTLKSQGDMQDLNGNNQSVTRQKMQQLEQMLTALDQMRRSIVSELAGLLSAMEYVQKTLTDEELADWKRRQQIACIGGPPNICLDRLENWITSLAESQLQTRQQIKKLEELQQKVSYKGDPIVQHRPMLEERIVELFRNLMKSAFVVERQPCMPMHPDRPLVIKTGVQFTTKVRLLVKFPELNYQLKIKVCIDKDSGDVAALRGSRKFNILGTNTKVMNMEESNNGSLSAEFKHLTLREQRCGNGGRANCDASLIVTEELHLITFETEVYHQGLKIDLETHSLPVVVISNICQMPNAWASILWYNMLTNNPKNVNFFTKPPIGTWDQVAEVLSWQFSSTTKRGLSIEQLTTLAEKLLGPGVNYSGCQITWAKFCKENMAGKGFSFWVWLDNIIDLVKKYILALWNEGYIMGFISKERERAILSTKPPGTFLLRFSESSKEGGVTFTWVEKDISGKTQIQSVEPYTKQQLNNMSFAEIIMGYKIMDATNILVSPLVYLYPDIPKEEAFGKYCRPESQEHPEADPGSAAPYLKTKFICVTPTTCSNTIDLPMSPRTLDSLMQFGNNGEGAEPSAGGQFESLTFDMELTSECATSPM

- inhibition [9]: Active
- IC50 (U-251 [10]): 220 nM
- IC50 (CT26 [12]): 140 nM
- inhibition [15]: Active
- inhibition [21]: Active
- IC50 (HepG2 [23]): 490 nM
Compound: O=C(NCCN1CCCCC1)c1cc2c(o1)C(=O)c1ccccc1C2=O
- Activity (HepG2 [1]): Toxic
- Activity [2]: Non-Toxic
- Activity [3]: Non-Toxic
- Activity (U-251 [4]): Toxic
- Activity [5]: Non-Toxic
- Activity (HepG2 [6]): Toxic
- Activity [7]: Non-Toxic
- Activity (U-251 [8]): Toxic
- Activity [11]: Non-Toxic
- Activity [13]: Non-Toxic
- Ratio IC50 (CT26 [14]): >10
- Ratio IC50 (HepG2 [16]): >10
- Activity [17]: Non-Toxic
- inhibition in vivo at 50 mg/kg (CT26 [18]): 63%
- Activity [19]: Non-Toxic
- T/C (CT26 [20]): 28%
- Ratio IC50 (HT-29): >10
- Activity [22]: Non-Toxic
- Activity [24]: Non-Toxic
- Ratio IC50 (U-251 [25]): >10
